Assay outcomes (PubChem BioAssay)
RanGTP-Impb inh – inhibitors of RanGTP-importin-beta interaction, primary screen, biochemical, FRET, CFP-Ran, YFP-importin-beta, homogeneous; Ran GTPase (GTP-bound) - importin-beta complex; cell-free CFP-Ran/YFP-importin-beta FRET ratio; inhibition, % (no concentration beside the values); actives 1.1% (n = 300,000);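 active = more than half of the replicate wells show a fall in the fluorescence ratio signal beyond about 16%, limit read from the data, passing the limit was not always enough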;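 note: 0% = DMSO wells and 100% = Ran loaded with GDP instead of GTP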
Runt-CBFb FRET – inhibitors of RUNX1 Runt–CBFb binding, primary screen, biochemical, FRET, Cerulean-Runt, Venus-CBFb, uHTS. Cerulean-Runt/Venus-CBFb FRET ratio 530/480, 1 h. inhibition, % at 20 µM. actives 0.46% (n = 220,000). Runt-related transcription factor 1 (Homo sapiens) + Core-binding factor subunit beta …;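 active = inhibition over about 50% at 20 µM in the single-dose screen, limit read from the data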;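 note: 0% = DMSO wells and 100% = excess unlabeled CBFb competitor control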
Target sequence (Q01196 whole entry, looked up): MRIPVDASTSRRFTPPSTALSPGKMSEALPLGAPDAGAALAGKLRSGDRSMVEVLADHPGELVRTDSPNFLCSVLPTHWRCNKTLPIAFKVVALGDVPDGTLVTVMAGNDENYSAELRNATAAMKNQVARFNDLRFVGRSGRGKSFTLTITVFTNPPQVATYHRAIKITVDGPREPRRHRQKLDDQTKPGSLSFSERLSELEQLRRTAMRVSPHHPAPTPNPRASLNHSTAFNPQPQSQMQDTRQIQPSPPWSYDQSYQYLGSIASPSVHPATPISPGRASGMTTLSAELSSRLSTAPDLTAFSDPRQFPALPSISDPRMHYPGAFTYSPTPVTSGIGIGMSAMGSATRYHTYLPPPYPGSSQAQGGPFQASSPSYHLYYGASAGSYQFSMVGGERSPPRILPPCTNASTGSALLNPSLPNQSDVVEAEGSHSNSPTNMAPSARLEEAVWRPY
Target sequence (Q13951 whole entry, looked up): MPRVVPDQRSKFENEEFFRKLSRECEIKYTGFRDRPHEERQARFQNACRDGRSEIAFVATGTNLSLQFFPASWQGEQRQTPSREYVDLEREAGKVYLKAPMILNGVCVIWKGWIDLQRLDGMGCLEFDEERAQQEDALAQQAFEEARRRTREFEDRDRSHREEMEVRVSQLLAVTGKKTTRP
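Measured by: fluorescence energy transfer, 422 nm excitation, 530/480 nm emission; test system: Cerulean-tagged RUNX1 Runt domain (FRET donor) fusion protein; buffer or medium: Tris pH 7.5 buffer with BSA; compound: one dose, 20 µM compound, 1% DMSO; times: two 1 h room-temperature incubations shielded from light; benchmarks: unlabeled CBFb 5 µM, positive control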
TbHK1 inh – Trypanosoma brucei hexokinase 1 inhibitors, primary screen, biochemical, G6PDH-coupled NADH absorbance, MLSCN library | actives 0.11% (n = 220,000) | recombinant TbHK1, G6PDH-coupled NADH A340 | inhibition, % at 10 µM;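 active = inhibition of 50% or more in the single-dose primary screen; inactive = inhibition below 50%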
14-3-3 Bad PPI – inhibitors of 14-3-3 zeta/Bad binding, primary screen, biochemical, TR-FRET, bovine 14-3-3 zeta | TR-FRET 14-3-3zeta/Dy647-pBad peptide displacement, 1 h | inhibition, % at 21.7 µM | actives 0.71% (n = 220,000) | AID 781, 2007;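 active = inhibition above about 70%, limit read from the data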;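 note: 0% = full 14-3-3 plus peptide FRET controls and 100% = background without 14-3-3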
Hck Nef HTS – inhibitors of Nef-activated human Hck kinase, primary screen, biochemical, Z-Lyte FRET, 384-well, Hck-YEEI; actives 0.68% (n = 220,000); Recombinant Hck-YEEI plus Nef, Z-Lyte FRET kinase assay; inhibition, % at 20 µM; AID 463187, 2010; Tyrosine-protein kinase HCK (Homo sapiens), P08631;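 active = Hck-Nef kinase inhibition above about 50%, limit read from the data; inactive = inhibition below that limit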;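 note: 0% = DMSO with Hck plus Nef and 100% = Hck alone without Nef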
Runt-SMMHC FRET – inhibitors of RUNX1 Runt–CBFb-SMMHC binding, primary screen, biochemical, FRET, Cerulean-Runt, Venus-CBFb-SMMHC, uHTS. Runt-related transcription factor 1 (Homo sapiens) + Core-binding factor subunit beta …. Cerulean-Runt/Venus-CBFb-SMMHC FRET ratio 530/480, 1 h. inhibition, % at 20 µM. actives 0.74% (n = 220,000). AID 1434, 2008;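 active = mean inhibition across duplicate retests at 20 µM reaching about 50%, limit read from the data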;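 note: 0% = DMSO wells and 100% = wells with excess untagged CBFb-SMMHC; inhibitors lower the FRET ratio by blocking Runt binding to CBFb-SMMHC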
Starred values were filed as active, the others as inactive. A selection: hits, their analogues and other compounds. The true share with any hit is near 2.2%.

For O=C(c1ccccc1)c1ccc2nc(-c3ccco3)c(-c3ccco3)nc2c1 the results were RanGTP-Impb inh 0.3, Runt-CBFb FRET 5.1, TbHK1 inh 2.6, 14-3-3 Bad PPI 15.2, Hck Nef HTS 58.5* and Runt-SMMHC FRET -33.0.
For CCOC(=O)c1cnc(SC)nc1Sc1ccccc1 the results were RanGTP-Impb inh 0.4, Runt-CBFb FRET -1.5, TbHK1 inh -6.9, 14-3-3 Bad PPI 0.0, Hck Nef HTS -0.8 and Runt-SMMHC FRET -0.7.
For COC(=O)c1ccccc1NC(=O)N1CCCC1 the results were Runt-CBFb FRET 1.3, TbHK1 inh 2.2, 14-3-3 Bad PPI -1.6, Hck Nef HTS 10.6 and Runt-SMMHC FRET -0.9.
For CC(C)N1CCC(=NNC(=O)c2cccs2)CC1 the results were RanGTP-Impb inh -0.5.
COc1cccc(NC(=O)C(NCC(C)(C)CN(C)C)c2ccccc2)c1 (stereo not given) was read as RanGTP-Impb inh 0.8, Runt-CBFb FRET -1.0, TbHK1 inh -2.9, 14-3-3 Bad PPI 70.3*, Hck Nef HTS 4.3 and Runt-SMMHC FRET -0.8.
Screening C=CCn1cc(/C=N/NC(=O)COc2cccc3cccnc23)c2ccccc21 returned RanGTP-Impb inh -1.1, Runt-CBFb FRET -3.5, TbHK1 inh -11.4, 14-3-3 Bad PPI 61.9, Hck Nef HTS 71.2* and Runt-SMMHC FRET -5.3.
Screening CN(CC(=O)Nc1ccc(F)cc1)C(=O)CSc1ncccn1 returned RanGTP-Impb inh 2.1.
`N=c1c(S(=O)(=O)c2ccccc2)cc2c(=O)n3ccccc3nc2n1Cc1ccco1` gave RanGTP-Impb inh 85.1*, Runt-CBFb FRET 12.5, TbHK1 inh -7.7 and Hck Nef HTS 22.2.
`Cc1ccc(C)c2sc(NC(=O)c3nc4ccccc4s3)nc12` gave RanGTP-Impb inh -3.7, Runt-CBFb FRET -7.8, TbHK1 inh -1.1, 14-3-3 Bad PPI 30.4, Hck Nef HTS 2.7 and Runt-SMMHC FRET -7.2.
Screening Nc1c(Cl)ncnc1N/N=C/c1ccc2ccccc2n1 returned Runt-CBFb FRET -11.3, TbHK1 inh 43.0, 14-3-3 Bad PPI -16.9, Hck Nef HTS 6.0 and Runt-SMMHC FRET -12.6.
Screening O=C(NC1CCN(C(=S)Nc2ccc(F)cc2)CC1)c1ccco1 returned RanGTP-Impb inh 1.2.
Screening COc1ccc(NC(=O)CN2CCOCC2)cc1 returned RanGTP-Impb inh 0.7, Runt-CBFb FRET 1.2, TbHK1 inh -3.9, 14-3-3 Bad PPI 73.0*, Hck Nef HTS 5.6 and Runt-SMMHC FRET -2.8.
Screening Cc1cccn2c(=O)c3cc(C(=O)NCc4ccc(F)cc4)c(=N)n(CC4CCCO4)c3nc12 (stereo not given) returned RanGTP-Impb inh 185.1*.
For Cc1cccc(NC(=O)CN2C(=O)S/C(=C\c3ccc(-c4cccc(C(=O)O)c4C)o3)C2=O)c1 the results were RanGTP-Impb inh 41.4*, Runt-CBFb FRET 30.6, TbHK1 inh 11.3, 14-3-3 Bad PPI -9.0, Hck Nef HTS -9.3 and Runt-SMMHC FRET 54.4.
CCC(=O)Nc1cccc(C2=NOC3(C2)C[C@@H](C(N)=O)N(C(=O)C(c2ccccc2)c2ccccc2)C3)c1 (stereo not given in full) was read as RanGTP-Impb inh 26.3*, Runt-CBFb FRET -2.7, TbHK1 inh -17.3, 14-3-3 Bad PPI -1.1, Hck Nef HTS 24.7 and Runt-SMMHC FRET -0.4.
